Measurements published in ChEMBL document CHEMBL1156702, “Synthesis and molecular modelling of unsaturated exomethylene pyranonucleoside analogues with antitumor and antiviral activities” (Eur J Med Chem, 2008).

Assays:
[1] = Cytotoxicity against human H4 cells after 72 hrs; type: cell-based
Procedure, shortened: (§1)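 Cells kept in DMEM with 5% foetal calf serum, L-glutamine, penicillin/streptomycin at 37 °C, 5% CO2. Seeded cells exposed to 3-fold serial dilutions (starting 0.5 mg/mL; DMSO stock, final DMSO <0.1%) for 72 h at 37 °C. Treated wells (n=2) compared with controls (n=24). CC50 taken from concentration-effect curve.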

[2] = Ratio of CC50 for human Caco-2 cells to IC50 for rotavirus RF assessed by inhibition of infectivity following virus attachment
[3] = Cytotoxicity against human Caco-2 cells after 72 hrs; type: cell-based; procedure, shortened: as §1

SMILES	CC50 at 72 h [1]	Ratio CC50/IC50 [2]	CC50 at 72 h [3]
C=C1C=C[C@@H](n2ccc(=O)[nH]c2=O)O[C@@H]1COC(c1ccccc1)(c1ccccc1)c1ccccc1	1040 µM		
Cc1cn([C@H]2C[C@H](N=[N+]=[N-])[C@@H](CO)O2)c(=O)[nH]c1=O [ZIDOVUDINE]		2.5	56.1 µM
O=C1C=C[C@@H](n2ccc(=O)[nH]c2=O)O[C@@H]1CO	2100 µM		
C=C1C=C[C@@H](n2ccc(=O)[nH]c2=O)O[C@@H]1CO	2120 µM		
C=C1[C@@H](CO)O[C@H](n2ccc(=O)[nH]c2=O)[C@@H](O)[C@H]1O	1850 µM		
